The record followed here is ChEMBL document CHEMBL1944589, “Identification of novel SAR properties of the Jak2 small molecule inhibitor G6: significance of the para-hydroxyl orientation” (2012).

Calls of active or inactive are those of the source. The rule behind the calls is not given here.

Usually residual activity stands for the signal under treatment as a percentage of the control signal.

The subject of test [1] is HEL. Put plainly: Growth inhibition of human HEL cells expressing Jak2 V617F mutation at 0.03 to 30 uM after 72 hrs by trypan blue exclusion B assay. The format is functional, cell-based. The essentials: (§1)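 HEL cells were incubated with graded compound concentrations for 72 h. Viability was determined by trypan blue exclusion.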
For test [2], the system named is HEL. Put plainly: Cell cycle arrest in human HEL cells assessed as decrease in cell population at G1 phase at 10 uM after 24 hrs by flow cytometric analysis. The format is functional, cell-based. The procedure, abridged: (§2)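 HEL cells were exposed to 10 μM of each compound for 24 h. DNA content was then analyzed by flow cytometry. Data come from two experiments, each measured in triplicate.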
A general note: Flow cytometry measures light scatter and fluorescence of single cells or particles in a stream.

Test [3] relates to HEL. Put plainly: Cell cycle arrest in human HEL cells assessed as increase in cell population at G2 phase at 10 uM after 24 hrs by flow cytometric analysis. The format is functional, cell-based. The procedure, abridged:
as §2

The test system of test [4] is HEL. Put plainly: Cell cycle arrest in human HEL cells assessed as accumulation at G2/M phase at 10 uM after 24 hrs by flow cytometric analysis. The format is functional, cell-based. The procedure, abridged:
as §2

Test [5] deals with HEL. Put plainly: Cell cycle arrest in human HEL cells assessed as decrease in cyclin A expression at 25 uM after 24 hrs by Western blot analysis. In kind it is functional, cell-based. The essentials: (§3)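 HEL cells were exposed to 25 μM of each compound for 24 h. Lysates were immunoblotted for cyclin A, cyclin B1 and CDK1, with β-actin as the loading control. Two independent experiments were run.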

Test [6] concerns HEL. Put plainly: Cell cycle arrest in human HEL cells assessed as effect on cyclin B1 expression at 25 uM after 24 hrs by Western blot analysis. The format is functional, cell-based. The essentials:
as §3
A general note: A western blot detects proteins with antibodies after separation by electrophoresis.

In test [7] the test system is HEL. Put plainly: Cell cycle arrest in human HEL cells assessed as effect on CDK1 expression at 25 uM after 24 hrs by Western blot analysis. In kind it is functional, cell-based. The procedure, abridged: as §3
Test [8] concerns HEL. Put plainly: Induction of apoptosis in human HEL cells at 10 uM after 48 hrs by annexinV-propidium iodide staining-based flow cytometric analysis. In kind it is functional, cell-based. The procedure, abridged:
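HEL cells were exposed to 10 μM of each compound for 48 h, then stained with Annexin V and propidium iodide and analyzed by flow cytometry. Early apoptosis was scored as Annexin V-positive, PI-negative. Data come from two independent experiments, each in triplicate.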

The subject of test [9] is HEL. Put plainly: Induction of apoptosis in human HEL cells assessed as cleavage of PARP at 25 uM after 24 hrs by Western blot analysis. The format is functional, cell-based. The essentials: (§4)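 HEL cells were exposed to 25 μM of each compound for 24 h. Cleavage of PARP, caspase-3, Bid and Bim was assessed by Western blot. Two experiments were run for each blot.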
Test [10] deals with HEL. Put plainly: Induction of apoptosis in human HEL cells assessed as cleavage of caspase-3 at 25 uM after 24 hrs by Western blot analysis. In kind it is functional, cell-based. The procedure, abridged: as §4
Test [11] deals with Bone marrow cell. Put plainly: Anticolonegic activity in mouse bone marrow cells expressing Jak2 V617F mutation assessed as decrease in number of erythroid burst forming units at 25 uM after 24 hrs and measured on day 6. In kind it is functional, cell-based. The procedure, abridged:
(§5)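 Bone marrow cells taken from 6-month-old Jak2-V617F transgenic mice were incubated ex vivo in medium containing 25 μM of each compound for 0, 12 or 24 h. Cells were then washed, plated in methylcellulose (semi-solid) medium and cultured for 6 further days. BFU-E and CFU-GM colonies were counted. Each condition was run in duplicate and compared with the 0 h condition.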

Test [12] concerns Bone marrow cell. Put plainly: Anticolonegic activity in mouse bone marrow cells expressing Jak2 V617F mutation assessed as decrease in number of granulocyte/macrophage colony forming units at 25 uM after 24 hrs and measured on day 6. In kind it is functional, cell-based. The procedure, abridged:
as §5

For test [13], the system named is Bone marrow cell. Put plainly: Anticolonegic activity in mouse bone marrow cells expressing Jak2 V617F mutation assessed as decrease in number of erythroid burst forming units at 25 uM after 12 hrs and measured on day 6. In kind it is functional, cell-based. The procedure, abridged:
as §5

Test [14] relates to Bone marrow cell. Put plainly: Anticolonegic activity in mouse bone marrow cells expressing Jak2 V617F mutation assessed as decrease in number of granulocyte/macrophage colony forming units at 25 uM after 12 hrs and measured on day 6. The format is functional, cell-based. The procedure, abridged: as §5
Test [15] concerns the target Tyrosine-protein kinase JAK2 (Homo sapiens) (UniProt O60674). Put plainly: Jak2 autophosphorylation at 2.5 uM after 30 mins by Western blot analysis as % of control.
Test [16] shares this target. Put plainly: Jak2-mediated GST-STAT1 phosphorylation at 2.5 uM after 30 mins by Western blot analysis as % of control.
Test [17] relates to HEL. Put plainly: Growth inhibition of human HEL cells expressing Jak2 V617F mutation after 72 hrs by trypan blue exclusion B assay. The format is functional, cell-based. The essentials:
as §1

The test system of test [18] is HEL. Put plainly: Growth inhibition of human HEL cells expressing Jak2 V617F mutation at 0.03 to 30 uM by trypan blue exclusion B assay. Particulars: TDE = time-dependent effect. The format is functional, cell-based.
Test [19] concerns HEL. Put plainly: Growth inhibition of human HEL cells expressing Jak2 V617F mutation at 0.85 uM after 72 hrs by trypan blue exclusion B assay. In kind it is functional. Conditions: read-out: GI. The essentials:
as §1

In test [20] the test system is HEL. Put plainly: Growth inhibition of human HEL cells expressing Jak2 V617F mutation at 0.03 to 30 uM at 24 to 72 hrs by trypan blue exclusion B assay. The format is functional, cell-based.
Test [21] deals with BaF3. Put plainly: Growth inhibition of mouse BAF3 cells expressing Jak2 […] mutation after 72 hrs by MTS assay. In kind it is functional, cell-based. The essentials: (§6)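 Ba/F3 cells expressing EpoR and Jak2-V617F were incubated with graded compound concentrations for 72 h. Viability was read by MTS assay. Data come from two independent experiments, each in triplicate.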
On the technique in general: Tetrazolium dyes change colour on reduction, which living cells bring about.

Test [22] concerns BaF3. Put plainly: Growth inhibition of mouse BAF3 cells expressing Jak2 V617 mutation at 0.03 to 30 uM by MTS assay. In kind it is functional, cell-based. Particulars: TDE = time-dependent effect. The essentials:
as §6

The target of test [23] is Tyrosine-protein kinase JAK2 (Homo sapiens) (UniProt O60674). Put plainly: Inhibition of Jak2-mediated STAT5 phosphorylation at Try694 in human HEL cells at 25 uM after 24 hrs by Western blot analysis. The format is cell-based. The essentials:
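HEL cells were exposed to 25 μM of each compound for 24 h. Lysates were immunoprecipitated for STAT5 and phospho-STAT5 was detected by Western blot. Densitometry expressed phospho-STAT5 as percent of total, normalized to the DMSO control; n = 4.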

The test system of test [24] is HEL. Put plainly: Induction of apoptosis in human HEL cells assessed as cleavage of Bim at 25 uM after 24 hrs by Western blot analysis. The format is functional, cell-based. The essentials: as §4
Test [25] relates to HEL. Put plainly: Induction of apoptosis in human HEL cells assessed as cleavage of Bid at 25 uM after 24 hrs by Western blot analysis. The format is functional, cell-based. The essentials:
as §4

In test [26] the test system is BaF3. Put plainly: Growth inhibition of mouse BAF3 cells expressing Jak2 V617 mutation at 30 uM after 72 hrs by MTS assay. In kind it is functional, cell-based. The essentials:
as §6

Chain of Tyrosine-protein kinase JAK2 (Homo sapiens) (O60674 whole entry): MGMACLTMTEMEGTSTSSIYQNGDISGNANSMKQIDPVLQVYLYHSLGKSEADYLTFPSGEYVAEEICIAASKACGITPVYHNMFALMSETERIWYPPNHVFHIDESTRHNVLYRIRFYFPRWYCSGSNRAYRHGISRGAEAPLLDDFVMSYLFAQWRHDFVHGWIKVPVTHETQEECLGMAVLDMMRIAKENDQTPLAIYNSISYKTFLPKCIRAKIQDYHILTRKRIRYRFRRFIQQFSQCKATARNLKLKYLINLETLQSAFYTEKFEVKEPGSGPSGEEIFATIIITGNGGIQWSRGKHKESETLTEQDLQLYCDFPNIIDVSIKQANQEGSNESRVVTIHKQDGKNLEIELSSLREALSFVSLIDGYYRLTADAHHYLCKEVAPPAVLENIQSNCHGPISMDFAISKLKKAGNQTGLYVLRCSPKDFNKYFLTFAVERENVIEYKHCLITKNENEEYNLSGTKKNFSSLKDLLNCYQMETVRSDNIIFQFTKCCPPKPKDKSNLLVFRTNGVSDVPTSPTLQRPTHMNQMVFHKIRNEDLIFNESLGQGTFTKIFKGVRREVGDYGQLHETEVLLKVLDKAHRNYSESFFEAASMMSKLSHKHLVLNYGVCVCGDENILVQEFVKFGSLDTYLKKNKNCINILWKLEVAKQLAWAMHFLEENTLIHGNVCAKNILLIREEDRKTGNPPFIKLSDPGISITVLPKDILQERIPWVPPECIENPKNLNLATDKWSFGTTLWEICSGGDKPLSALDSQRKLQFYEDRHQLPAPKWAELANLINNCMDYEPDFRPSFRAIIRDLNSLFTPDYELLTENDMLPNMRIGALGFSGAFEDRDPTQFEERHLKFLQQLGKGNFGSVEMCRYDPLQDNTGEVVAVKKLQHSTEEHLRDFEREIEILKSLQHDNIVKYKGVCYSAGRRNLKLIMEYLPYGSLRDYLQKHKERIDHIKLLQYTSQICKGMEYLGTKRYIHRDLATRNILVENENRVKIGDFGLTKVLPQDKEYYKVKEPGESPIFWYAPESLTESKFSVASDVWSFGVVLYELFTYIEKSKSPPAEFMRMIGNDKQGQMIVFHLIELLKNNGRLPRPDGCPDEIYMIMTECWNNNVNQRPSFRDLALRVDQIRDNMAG

For the compound `C/C(=C(/C)c1ccc(CN(C)C)c(O)c1)c1ccc(CN(C)C)c(O)c1`, in test [1], the “growth inhibition (GI)” value was “Active”. The result in test [2], in test [3], in test [4], in test [5], in [8] and in [9] was Active. Further, the result in test [10], in test [11], in test [12], in test [13] and in test [14] was Active. Further, the result in test [6] and in [7] was inactive. For the same compound, the residual activity in test [15] worked out at 98.4%; in [16] it was 104%.
In the case of `CN(C)Cc1cc(/C=C/c2ccc(O)c(CN(C)C)c2)ccc1O`, the “growth inhibition (GI)” value in test [17] was “Dose-dependent effect”; in [18] it was “tde”; in test [21] it was “Dose-dependent effect”; in test [22], “tde”. Besides, the inhibition of growth at 0.85 µM in [19] worked out at 50%. Further, the “growth inhibition (GI)” value in test [20] is “Active”. Further, in test [23], the inhibition result was “Active”. The outcome in test [2], in [3], in test [4], in test [5], in test [8] and in test [9] was Active. The result in test [10], in [24], in test [25], in [11], in test [12] and in test [13] was Active. Also, in [14], the result was Active. Further, the result in test [6] and in test [7] was inactive. Moreover, the values for the residual activity in [15] and in test [16] were 44.2% and 71.5%, respectively.
With `C/C(=C(/C)c1ccc(O)c(CN(C)C)c1)c1ccc(O)c(CN(C)C)c1`, the “growth inhibition (GI)” value in test [1] is “Active”. The outcome in [5], in [6] and in test [7] was inactive. In addition, the result in test [8], in test [9], in [11] and in test [12] was Active. In addition, the residual activity in [15] and in [16] was 89.1% in each case.
Turning to `CN(C)Cc1ccc(/C=C/c2ccc(CN(C)C)c(O)c2)cc1O`, the “growth inhibition (GI)” value in test [1] and in test [26] was “Active” each time. The result in test [5], in test [6], in test [7], in test [8] and in test [9] was inactive. Besides, the result in test [12] was Active. In addition, the residual activity in test [15] was determined as 94.4%; in [16] it was 93.3%.
